The series is described as follows: Toxicity liver stage against HepG2, at 10uM. Format: cell-based. Also on record: test concentration 10 uM, cell line HepG2-A16-CD81EGFP. The settings on record: human, HepG2-A16-CD81EGFP cells; read-out: INHIBITION
In outline:
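Uninfected HepG2-A16-CD81EGFP cells, 3 × 10^3 per well, 1536-well, plated on prespotted compound at 10 μM final, parasite-free screening media added to match infected plates; puromycin 10 μM positive, DMSO 0.5% negative; run in parallel with 48 h PbLuc assay at 37 °C, 5% CO2; viability by CellTiter-Glo luminescence, normalized to controls.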
In the case of `Cc1sc(NS(=O)(=O)c2ccccc2)nc1C(=O)NC1CC1`, the cytotoxicity at 10 µM worked out at 5.73%.

Turning to `CC(=O)NCC(=O)NCC1Cn2nnc(-c3cccc(F)c3)c2CO1` (configuration not stated), the cytotoxicity at 10 µM is -6.77%.

Regarding `CC(=O)N1CC2(CCN(C(=O)c3ccoc3)C2)C1`, the cytotoxicity at 10 µM is 6.47%.

Take `CCOc1cc(=O)n2c(c1C(=O)OCc1ccc(OC)cc1)CCCC2`: the cytotoxicity at 10 µM is 5.95%.

For `Cc1ccc(C2CCCCCN2Cc2cn(C)nc2C)s1` (configuration not stated), the cytotoxicity at 10 µM was -6.47%.

`Cc1ncc(C(=O)N2CC(C(=O)N3CCCCCC3)C2)c(C)n1`: the cytotoxicity at 10 µM stood at 6.39%.

Consider `COc1ccc2c(c1)c(-c1nc(C)ncc1CN)cn2C`, for which the cytotoxicity at 10 µM was found to be 21.7%.

Consider `Cc1csc(C(=O)N2CCCC(c3[nH]ncc3S(C)(=O)=O)C2)c1` (configuration not stated), for which the cytotoxicity at 10 µM is -3.17%.

Turning to `Cn1ccnc1Sc1ncc(C(=O)N2CCCCC2)cc1Cl`, the cytotoxicity at 10 µM was -61%.

In the case of `CCOc1ccc(N(C)Cc2nnc(C)o2)cc1`, the cytotoxicity at 10 µM was 9.46%.

On to `O=C(CCNc1ccccc1)NC1CCN(C(=O)C2CCCCC2)CC1`, for which the cytotoxicity at 10 µM came out at 6.72%.

Regarding `CCn1cnnc1CCNS(=O)(=O)N1CCCC1c1ccco1` (configuration not stated), the cytotoxicity at 10 µM was -136%.

For `CCOC1CCN(C(=O)NCc2ccc(C(=O)N(C)C(C)C)cc2)CC1`, the cytotoxicity at 10 µM was -6.55%.

On to `CCN1CCC(NC(=O)N(C)Cc2csc3ccccc23)CC1`, for which the cytotoxicity at 10 µM is -45%.

`CC(C)Oc1ccccc1CNC(=O)N(C)CC(F)F`: the cytotoxicity at 10 µM is -41.5%.

Consider `CCS(=O)(=O)N1CCc2c(cccc2NCc2ncc[nH]2)C1`, for which the cytotoxicity at 10 µM is -42.9%.

In the case of `O=C(c1c(F)cccc1Br)N1CCCOCC1`, the cytotoxicity at 10 µM amounted to 6.69%.

As for `CC(C)CC(NCc1cccs1)c1ccccn1` (configuration not stated), the cytotoxicity at 10 µM amounted to 3.46%.

For the compound `CC(=O)N1CCN(CC(=O)NCCCN(C)c2ccccc2)CC1`, the cytotoxicity at 10 µM stood at 8.21%.

With `COc1cc2nc(NCc3ccc(C)nc3)nc(N)c2cc1OC`, the cytotoxicity at 10 µM stood at 2.94%.

Consider `CCS(=O)(=O)NCCNCc1ccc(Cl)c2cccnc12`, for which the cytotoxicity at 10 µM is -0.969%.

Consider `CN(C)C1(CNc2ncc(Br)cn2)CCOCC1`, for which the cytotoxicity at 10 µM was -8.66%.

Take `CCOC1CCCN(C(=O)c2[nH]nc(C)c2Br)C1` (configuration not stated): the cytotoxicity at 10 µM turned out to be 0.966%.

Consider `CCCc1[nH]n(C)c(=N)c1-c1ccc2c(c1)OCO2`, for which the cytotoxicity at 10 µM is -51.5%.

Regarding `CCN(C(=O)CN1CCC(c2n[nH]c(C3CC3)n2)CC1)C1CC1`, the cytotoxicity at 10 µM is -2.07%.

On to `O=S(=O)(Nc1c(F)cccc1N1CCCC1)c1cncc(F)c1`, for which the cytotoxicity at 10 µM was 3.22%.

As to `COC(C)c1cccc(NC(=O)N(CCC#N)Cc2ccccn2)c1` (configuration not stated), the cytotoxicity at 10 µM worked out at 13.1%.

With `CC1(C)CN=C(N2CCN(CC3CCCCO3)CC2)S1` (configuration not stated), the cytotoxicity at 10 µM is -1.61%.

Turning to `CC(NC(=O)N1CCC(CC(N)=O)CC1)c1csc2ccccc12` (configuration not stated), the cytotoxicity at 10 µM worked out at 1.73%.

As for `Cc1ccc(OCCCNC(=O)Cc2nc3ncccn3n2)cc1`, the cytotoxicity at 10 µM is -1.08%.

For `CC(C)NC(=O)CC(C)NCc1cc(Cl)ccc1F` (configuration not stated), the cytotoxicity at 10 µM was -40%.

As for `CCOc1cc(F)ccc1NS(=O)(=O)c1cc(C)c(C(=O)O)s1`, the cytotoxicity at 10 µM was -10%.

Consider `CCOCc1nn(C)c2c1CN(CCO)CC2`, for which the cytotoxicity at 10 µM was -103%.

As to `Cc1cnc(N2CCCC3(COCCN(c4nccs4)C3)C2)nc1` (configuration not stated), the cytotoxicity at 10 µM is -112%.

In the case of `CC(C)=CCN1CC2(CCN(C(=O)CCn3ccnc3C)CC2)CC1=O`, the cytotoxicity at 10 µM is -6.3%.

Regarding `CNc1ncc(C(=O)N2CCC3(CC2)Nc2ccccc2NC3=O)cn1`, the cytotoxicity at 10 µM is 1.02%.

In the case of `COc1cc2c(cc1C1CC(=O)NCc3nc(N(C)C)sc31)CCC2` (configuration not stated), the cytotoxicity at 10 µM came out at 1.16%.

`COc1ccccc1-n1nc(-c2ccco2)n(CC(=O)NC2CC2)c1=O`: the cytotoxicity at 10 µM worked out at 0.355%.

As to `COc1cccc(C(C(=O)O)N2CCCN(c3ccnc(C)c3)CC2)c1` (configuration not stated), the cytotoxicity at 10 µM came out at 4.98%.

Take `O=C(O)c1cc(-c2ccoc2)cc(S(=O)(=O)NCc2ccccn2)c1`: the cytotoxicity at 10 µM is -47.6%.

Consider `CC(C)Cc1ncc2c(n1)CN(c1cc(N3CCCC3)nc(N)n1)C2`, for which the cytotoxicity at 10 µM is 0.489%.

Consider `COCCN(C/C=C/c1ccccc1)Cc1ccccn1`, for which the cytotoxicity at 10 µM came to 6.82%.

Consider `Cc1ccc(C(C)NCc2cn(CCC(N)=O)c3ccccc23)cc1C` (configuration not stated), for which the cytotoxicity at 10 µM is -1.69%.

Take `CSc1nccc(N2CCCC(c3nccn3C(C)C)C2)n1` (configuration not stated): the cytotoxicity at 10 µM was 7.72%.

Turning to `O=C(NCc1c(F)cccc1Cl)c1cc(CN2CCCC(O)C2)on1` (configuration not stated), the cytotoxicity at 10 µM was -44.9%.

Turning to `CC(C)N1C[C@H](NC(=O)c2coc(COc3cccc(F)c3)n2)[C@@H](O)C1`, the cytotoxicity at 10 µM was -145%.

Turning to `Cc1cc(C)c2c(c1)NC(=O)C2CC(=O)O` (configuration not stated), the cytotoxicity at 10 µM came out at 9.13%.

As for `c1ncc(-c2cn(CCSc3cnn[nH]3)nn2)cn1`, the cytotoxicity at 10 µM was -41.7%.

`CCOc1ccnc(NCc2nc(C)cc(=O)[nH]2)n1`: the cytotoxicity at 10 µM was -8.42%.

As to `Cc1ncsc1CCC(=O)NC1CCN(Cc2cccs2)CC1`, the cytotoxicity at 10 µM is -3.09%.

With `CCCc1nc(N2CCCN3CCC[C@H]3C2)c2cnn(C)c2n1`, the cytotoxicity at 10 µM was -129%.

On to `N[C@H]1CN(CCOc2ccc(F)cc2)C[C@@H]1C1CC1`, for which the cytotoxicity at 10 µM is -1.93%.

As for `COCCN(CC1CCCO1)C(=O)CCNC(=O)c1ccccc1F` (configuration not stated), the cytotoxicity at 10 µM was -41.7%.

Regarding `Cn1ncc2c(N3CCN(CCC(N)=O)CC3)nc(C3CCCC3)nc21`, the cytotoxicity at 10 µM was -2.45%.

Consider `CCC(=O)c1ccc(OCC(=O)NC(C)Cc2cc(C)n[nH]2)cc1` (configuration not stated), for which the cytotoxicity at 10 µM was -39.7%.

On to `Cn1ncc(N2CCN(Cc3ccc(S(C)(=O)=O)cc3)CC2)cc1=O`, for which the cytotoxicity at 10 µM was -1.44%.

As to `Cc1ccc(C(=O)O)cc1CNC(=O)CN1CC[C@](C)(O)C(C)(C)C1`, the cytotoxicity at 10 µM was -4.18%.

On to `Cc1ccc(CCNc2ncc(C)c(-c3ccnn3C)n2)s1`, for which the cytotoxicity at 10 µM was 9.68%.

As to `COCc1nc(CN2C(=O)OC[C@@H]2C(C)C)no1`, the cytotoxicity at 10 µM was -12.4%.

As to `COC(=O)N1CCN(C(=O)c2ccc(C)c(N3CCNC3=O)c2)CC1`, the cytotoxicity at 10 µM came out at 3.76%.

Take `CC(c1cccnc1)N(C)Cc1cc2cc3c(cc2[nH]c1=O)OCO3` (configuration not stated): the cytotoxicity at 10 µM was determined as 9.27%.

`CC(C)CC(O)C1CCN(C(=O)c2ccc(C(C)C)[nH]c2=O)CC1` (configuration not stated): the cytotoxicity at 10 µM was 3.25%.

For the compound `Cc1ccsc1CN1CC2(CCN(C(=O)C3CC3)CC2)CC1C(=O)O` (configuration not stated), the cytotoxicity at 10 µM turned out to be 3.24%.

As to `COc1ccc(OC)c(C2CCN(C3CCN(C(C)=O)CC3)C2)c1` (configuration not stated), the cytotoxicity at 10 µM was -3.2%.

Regarding `Cc1ccc(N2CCC(CCN3CCCC3=O)CC2)nn1`, the cytotoxicity at 10 µM came out at 6.35%.

As for `CNC(=O)c1noc(CN2CC[C@](C)(O)[C@H](C)C2)n1`, the cytotoxicity at 10 µM is -37.5%.

Regarding `Cc1[nH]nc(CCC(=O)N2CCc3ncnc(NCCO)c3CC2)c1C`, the cytotoxicity at 10 µM was -0.781%.

For `COc1ccc2cc(C(=O)N3CC[C@H](CO)[C@H](O)C3)n(C)c2c1`, the cytotoxicity at 10 µM was -7.03%.

As to `O=C1CCC(CCC(=O)N2CCCC2c2nccs2)=NN1` (configuration not stated), the cytotoxicity at 10 µM was 4.06%.

In the case of `COc1cccc(C)c1C(=O)N1CCc2ncnc(NCCO)c2CC1`, the cytotoxicity at 10 µM worked out at 5.69%.

For `NCCCn1nc(C(F)(F)F)c2c1CCC2`, the cytotoxicity at 10 µM was -8.3%.

`COc1ccc(CNC(C)Cn2cccn2)cc1OC` (configuration not stated): the cytotoxicity at 10 µM is -0.966%.

`CCc1csc(C2CCCN(C(=O)c3cc(C4CC4)[nH]n3)C2)n1` (configuration not stated): the cytotoxicity at 10 µM was -1.22%.

With `CCc1nnc(CN(C)C2CCCN(Cc3noc(C4CC4)n3)C2)o1` (configuration not stated), the cytotoxicity at 10 µM was found to be 2.27%.

In the case of `O=C(c1csc(-c2cnccn2)n1)N1CCCC1Cn1cccn1` (configuration not stated), the cytotoxicity at 10 µM is -7.35%.

For `CCOc1ccc(C(=O)N(Cc2cnn(C)c2)C(C)C)cc1OCC`, the cytotoxicity at 10 µM is -8.4%.

On to `CC(C)N1CCN(C(=O)Nc2cnc3c(cnn3C(C)C)c2)CC1`, for which the cytotoxicity at 10 µM turned out to be 6.23%.

As to `CC(C(=O)N1CCOCC1)N1CCN(Cc2nccn2C)CC1` (configuration not stated), the cytotoxicity at 10 µM was -1.71%.

For the compound `O=C(c1cc(C2CC2)on1)N1CCCC(n2cccn2)C1` (configuration not stated), the cytotoxicity at 10 µM is -4.04%.

On to `O=C(c1cccc2ncccc12)N1CCCC(n2ccnc2)C1` (configuration not stated), for which the cytotoxicity at 10 µM is -11.6%.

Consider `O=C(Cn1nc(-c2ccc(F)cc2)oc1=O)NCCc1ccccc1`, for which the cytotoxicity at 10 µM was -13.5%.

With `COc1ccc(CNCc2c(C(C)C)nn(C)c2OC)cn1`, the cytotoxicity at 10 µM is -10.9%.

Take `Cc1cc(C2CCCN2Cc2nc3c(cnn3C)c(=O)[nH]2)on1` (configuration not stated): the cytotoxicity at 10 µM is -10.7%.

On to `CCOc1cccc2c1OCC(C(=O)NS(=O)(=O)c1cccs1)=C2`, for which the cytotoxicity at 10 µM was -2.97%.

With `COCCN(CCOC)Cc1nc2c(cnn2C)c(=O)[nH]1`, the cytotoxicity at 10 µM is -9.73%.

Take `Cc1noc2ncc(C(=O)N3CCCC(n4cccn4)C3)cc12` (configuration not stated): the cytotoxicity at 10 µM was -1.39%.

In the case of `O=C(c1ccn(-c2cccc(F)c2)n1)N1CCCC(n2cccn2)C1` (configuration not stated), the cytotoxicity at 10 µM is -5.25%.

In the case of `Cc1nn(C)c(N2CCOCC2)c1CNCc1ccc(Cl)s1`, the cytotoxicity at 10 µM stood at 4.09%.

In the case of `CC1CN(C(=O)CN(Cc2ccccc2Br)C2CC2)CCO1` (configuration not stated), the cytotoxicity at 10 µM was found to be 2.38%.

As to `CCn1nc(C)c(-c2cncn2CCN(C)C2CCCC2)c1C`, the cytotoxicity at 10 µM worked out at 4.83%.

For the compound `CCN1CCc2cc(-c3cncn3CCNC3CCS(=O)(=O)C3)ccc21` (configuration not stated), the cytotoxicity at 10 µM is -1.59%.

Consider `c1cc2c(cc1C1(CNC3=NCCN3)CCCC1)OCCO2`, for which the cytotoxicity at 10 µM came to 11%.

For the compound `O=C(NCc1cccs1)[C@@H]1CC[C@@H]2[C@@H](CCN2C2CCOCC2)O1`, the cytotoxicity at 10 µM is 0.37%.

In the case of `c1cc(CN2CC[C@@H]3CN(c4cnccn4)C[C@@H]3C2)ccn1`, the cytotoxicity at 10 µM was -119%.

For the compound `Cn1cc(N2CC3(CCN(Cc4ccoc4)CC3)OCC2=O)cn1`, the cytotoxicity at 10 µM was -1.66%.

On to `O=C(NCc1cccnc1)c1nc2c(s1)CCCN2C(=O)C1CC1`, for which the cytotoxicity at 10 µM is -93%.

In the case of `Cc1nc(CN2CCc3ncnc(-c4ccncc4)c3CC2)cs1`, the cytotoxicity at 10 µM is -70%.

These data come from ChEMBL document CHEMBL4513216, “Probing the Open Global Health Chemical Diversity Library for Multistage-Active Starting Points for Next-Generation Antimalarials” (ACS Infect Dis, 2020).
